# Legend:
# [1] = molecular target: T1, Peroxisome proliferator-activated receptor alpha (Homo sapiens, UniProt Q07869); assay: Activity against PPAR alpha in human by FRET assay
# T1 sequence (Q07869 whole entry): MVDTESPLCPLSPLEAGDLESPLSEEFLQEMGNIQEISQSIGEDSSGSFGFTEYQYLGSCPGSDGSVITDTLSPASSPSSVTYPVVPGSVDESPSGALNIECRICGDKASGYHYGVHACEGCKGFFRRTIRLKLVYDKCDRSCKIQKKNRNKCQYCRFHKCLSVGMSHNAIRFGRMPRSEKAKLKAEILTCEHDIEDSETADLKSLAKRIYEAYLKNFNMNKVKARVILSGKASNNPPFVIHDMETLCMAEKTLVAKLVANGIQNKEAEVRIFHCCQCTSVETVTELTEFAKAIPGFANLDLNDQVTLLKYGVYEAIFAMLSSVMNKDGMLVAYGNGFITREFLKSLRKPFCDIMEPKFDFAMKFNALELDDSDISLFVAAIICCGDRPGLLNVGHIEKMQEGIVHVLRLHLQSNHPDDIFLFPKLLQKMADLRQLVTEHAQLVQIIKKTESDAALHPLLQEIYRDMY
# Outline: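 Human PPAR-α ligand-binding domain (GST-tagged), incubated with compound, europium-labelled anti-GST antibody, biotinylated CREB-binding protein co-activator and streptavidin-APC. Time-resolved FRET read with excitation at 340 nm and emission at 615 and 640 nm. EC50 taken as the mean of at least three experiments.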
# [2] = molecular target: T2, Peroxisome proliferator-activated receptor gamma (Homo sapiens, UniProt P37231); assay: Activity against PPAR gamma in human by FRET assay
# T2 sequence (P37231 whole entry): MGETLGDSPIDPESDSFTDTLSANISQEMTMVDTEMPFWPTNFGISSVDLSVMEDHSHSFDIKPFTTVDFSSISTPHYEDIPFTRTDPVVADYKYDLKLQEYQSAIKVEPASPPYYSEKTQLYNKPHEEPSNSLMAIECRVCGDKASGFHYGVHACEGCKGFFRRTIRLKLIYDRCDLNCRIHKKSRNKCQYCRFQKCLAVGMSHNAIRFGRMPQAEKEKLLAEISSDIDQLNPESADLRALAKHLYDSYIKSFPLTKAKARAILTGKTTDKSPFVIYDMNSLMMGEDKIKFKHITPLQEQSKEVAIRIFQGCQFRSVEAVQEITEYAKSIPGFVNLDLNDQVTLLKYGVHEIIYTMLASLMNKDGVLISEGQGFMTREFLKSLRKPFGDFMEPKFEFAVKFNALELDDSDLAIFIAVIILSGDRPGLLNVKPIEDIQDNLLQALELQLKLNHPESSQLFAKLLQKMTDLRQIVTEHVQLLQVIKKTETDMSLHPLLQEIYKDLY
Structure (SMILES),EC50 [1],EC50 [2]
CCC(C(=O)O)C1CCc2cc(OCCc3nc(-c4ccc5c(c4)OCO5)oc3C)ccc21 (stereo not given),354 nM,14 nM
CCC(C(=O)O)C1CCc2cc(OCCc3nc(-c4ccccc4)oc3C)c(C(C)=O)cc21 (stereo not given),327 nM,> 10000 nM
CCC(C(=O)O)C1CCc2cc(OCCc3nc(-c4ccc(Cl)cc4Cl)oc3C)ccc21 (stereo not given),5480 nM,738 nM
CCC(C(=O)O)C1CCc2cc(OCCc3nc(-c4ccc(C)cc4)oc3C)ccc21 (stereo not given),65 nM,45 nM
CCC(C(=O)O)C1CCc2cc(OCCc3nc(-c4ccccc4F)oc3C)ccc21 (stereo not given),559 nM,49 nM
CCC(C(=O)O)C1CCc2cc(OCCc3nc(COc4ccccc4)oc3C)ccc21 (stereo not given),61 nM,45 nM
CCC(C(=O)O)C1CCc2cc(OCCc3nc(-c4ccccc4)oc3C)c(-c3ccc(OC)cc3)cc21 (stereo not given),23 nM,124 nM
CCC(C(=O)O)C1CCc2cc(OCCc3nc(-c4cccc(C(F)(F)F)c4)oc3C)ccc21 (stereo not given),171 nM,21 nM
CCC(C(=O)O)C1CCc2cc(OCCc3nc(-c4cccc(OC)c4)oc3C)ccc21 (stereo not given),254 nM,1 nM
CCC(C(=O)O)C1CCc2cc(OCc3nc(-c4ccccc4)oc3C)ccc21 (stereo not given),1220 nM,632 nM
CCC(C(=O)O)C1CCc2cc(OCCc3nc(-c4ccco4)oc3C)ccc21 (stereo not given),745 nM,396 nM
CCC(C(=O)O)C1CCc2cc(OCCc3nc(C4CCCCC4)oc3C)ccc21 (stereo not given),111 nM,136 nM
CCC(C(=O)O)C1CCc2cc(OCCc3nc(C4CCCC4)oc3C)ccc21 (stereo not given),202 nM,212 nM
CCC(C(=O)O)C1CCc2cc(OCCc3nc(-c4ccc5c(c4)OCC5)oc3C)ccc21 (stereo not given),65 nM,6 nM
CCC(C(=O)O)C1CCc2cc(OCCc3nc(-c4cc(C)on4)oc3C)ccc21 (stereo not given),827 nM,762 nM
CC[C@@H](C(=O)O)[C@@H]1CCc2cc(OCCc3nc(-c4ccc(C)cc4)oc3C)ccc21,1520 nM,> 10000 nM
CCC(C(=O)O)C1CCc2cc(OCCc3nc(-c4ccccc4)oc3-c3ccccc3)ccc21 (stereo not given),> 10000 nM,617 nM
CCC(C(=O)O)C1CCc2cc(OCCc3coc(-c4ccccc4)n3)ccc21 (stereo not given),383 nM,306 nM
CCc1oc(-c2ccccc2)nc1CCOc1ccc2c(c1)CCC2C(CC)C(=O)O (stereo not given),354 nM,46 nM

Structure (SMILES),EC50 [1],EC50 [2]
CC[C@H](C(=O)O)[C@H]1CCc2cc(OCCc3nc(-c4ccccc4)oc3C)ccc21,26 nM,19 nM
CC[C@H](C(=O)O)[C@H]1CCc2cc(OCCc3nc(-c4ccc(C)cc4)oc3C)ccc21,48 nM,83 nM
CCC(C(=O)O)C1CCc2cc(OCCc3nc(-c4cc5ccccc5s4)oc3C)ccc21 (stereo not given),287 nM,37 nM
CCC(C(=O)O)C1CCc2cc(OCCc3nc(-c4ccccc4)oc3C)c(Cl)cc21 (stereo not given),127 nM,294 nM
CCC(C(=O)O)C1CCc2cc(OCCNC(=O)c3ccccc3)ccc21 (stereo not given),> 10000 nM,> 10000 nM
CCCCc1ccc(-c2nc(CCOc3ccc4c(c3)CCC4C(CC)C(=O)O)c(C)o2)cc1 (stereo not given),82 nM,16 nM
CCC(C(=O)O)C1CCc2cc(OCCc3nc(-c4ccc(C)c(C)c4)oc3C)ccc21 (stereo not given),38 nM,32 nM
CCC(C(=O)O)C1CCc2cc(OCCc3nc(-c4ccc5ccccc5c4)oc3C)ccc21 (stereo not given),104 nM,16 nM
CCC(C(=O)O)C1CCc2cc(OCCc3nc(-c4c(F)cccc4F)oc3C)ccc21 (stereo not given),523 nM,368 nM
CC[C@@H](C(=O)O)[C@H]1CCc2cc(OCCc3nc(-c4ccc(F)cc4)oc3C)ccc21,868 nM,> 10000 nM
CCC(C(=O)O)C1CCc2cc(OCCc3nc(Cc4ccccc4)oc3C)ccc21 (stereo not given),718 nM,330 nM
CC[C@@H](C(=O)O)[C@@H]1CCc2cc(OCCc3nc(-c4ccccc4)oc3C)ccc21,350 nM,95 nM
CCC(C(=O)O)C1CCc2cc(OCc3nc(-c4ccccc4)oc3C(F)(F)F)ccc21 (stereo not given),1000 nM,> 10000 nM
CCC(C(=O)O)C1CCc2cc(OCCc3nc(-c4cccc5ccccc45)oc3C)ccc21 (stereo not given),451 nM,113 nM
CCC(C(=O)O)C1CCc2cc(OCCc3nc(-c4ccc(C(C)C)cc4)oc3C)ccc21 (stereo not given),119 nM,22 nM
CCC(C(=O)O)C1CCc2cc(OCCc3nc(-c4ccc(Cl)cc4)oc3C)ccc21 (stereo not given),92 nM,206 nM
CCC(C(=O)O)C1CCc2cc(OCCc3nc(-c4cccc(F)c4)oc3C)ccc21 (stereo not given),336 nM,61 nM
CCC(C(=O)O)C1CCc2cc(OCCc3nc(-c4ccccc4C)oc3C)ccc21 (stereo not given),637 nM,153 nM

# The next lines start with the values.
EC50 [1],EC50 [2],Structure (SMILES)
1130 nM,84 nM,CCC(C(=O)O)C1CCc2cc(OCCc3nc(-c4ccc(OC)c(OC)c4)oc3C)ccc21 (stereo not given)
46 nM,43 nM,CCC(C(=O)O)C1CCc2cc(OCCc3nc(-c4ccc(C)c(F)c4)oc3C)ccc21 (stereo not given)
204 nM,523 nM,CCC(C(=O)O)C1CCc2cc(OCCc3nc(Cc4ccc(F)cc4)oc3C)ccc21 (stereo not given)
670 nM,> 10000 nM,CCC(C(=O)O)C1CCc2cc(OCc3cc(-c4ccccc4)on3)ccc21 (stereo not given)
181 nM,> 10000 nM,CCC(C(=O)O)C1CCc2cc(OCCc3nc(-c4ccccc4)oc3C)c(Br)cc21 (stereo not given)
240 nM,19 nM,CCC(C(=O)O)C1CCc2cc(OCCc3nc(-c4ccc(C(C)(C)C)cc4)oc3C)ccc21 (stereo not given)
75 nM,77 nM,CCC(C(=O)O)C1CCc2cc(OCCc3nc(-c4ccc(F)c(C)c4)oc3C)ccc21 (stereo not given)
> 10000 nM,> 10000 nM,CC[C@@H](C(=O)O)[C@H]1CCc2cc(OCCc3nc(-c4ccc(C)cc4)oc3C)ccc21
109 nM,40 nM,CCc1ccc(-c2nc(CCOc3ccc4c(c3)CCC4C(CC)C(=O)O)c(C)o2)cc1 (stereo not given)
232 nM,> 10000 nM,CCC(C(=O)O)C1CCc2cc(OCCCc3nc(-c4ccccc4)oc3C(F)(F)F)ccc21 (stereo not given)
271 nM,34 nM,CCC(C(=O)O)C1CCc2cc(OCCc3nc(-c4cccc(C)c4)oc3C)ccc21 (stereo not given)
45 nM,168 nM,CCC(C(=O)O)C1CCc2cc(OCCc3nc(-c4ccccc4)oc3C)c(-c3ccc(Cl)cc3)cc21 (stereo not given)
199 nM,42 nM,CCC(C(=O)O)C1CCc2cc(OCCc3nc(-c4ccc(OC)cc4)oc3C)ccc21 (stereo not given)
62 nM,6 nM,CC[C@H](C(=O)O)[C@@H]1CCc2cc(OCCc3nc(-c4ccccc4)oc3C)ccc21
> 10000 nM,> 10000 nM,CCC(C(=O)O)C1CCc2cc(OCCn3nc(-c4ccccc4)c4ccccc4c3=O)ccc21 (stereo not given)
94 nM,46 nM,CC[C@H](C(=O)O)[C@@H]1CCc2cc(OCCc3nc(-c4ccc(F)cc4)oc3C)ccc21
58 nM,290 nM,CCC(C(=O)O)C1CCc2cc(OCCc3nc(-c4ccccc4)oc3C)c(-c3ccccc3)cc21 (stereo not given)
> 10000 nM,347 nM,CCC(C(=O)O)C1CCc2cc(OCCc3nc(-c4ccccc4)oc3C(C)C)ccc21 (stereo not given)
63 nM,225 nM,CC[C@@H](C(=O)O)[C@H]1CCc2cc(OCCc3nc(-c4ccc(Cl)c(Cl)c4)oc3C)ccc21
53 nM,104 nM,CCC(C(=O)O)C1CCc2cc(OCCc3nc(COc4ccc(Cl)cc4)oc3C)ccc21 (stereo not given)
57 nM,46 nM,CC[C@H](C(=O)O)[C@@H]1CCc2cc(OCCc3nc(-c4ccc(Cl)c(Cl)c4)oc3C)ccc21
> 10000 nM,605 nM,CC[C@@H](C(=O)O)[C@H]1CCc2cc(OCCc3nc(-c4ccccc4)oc3C)ccc21
1170 nM,247 nM,CCC(C(=O)O)C1CCc2cc(OCCc3nc(-c4cc(C(F)(F)F)cc(C(F)(F)F)c4)oc3C)ccc21 (stereo not given)
> 10000 nM,> 10000 nM,CCC(C(=O)O)C1CCc2cc(OCc3ccc(-c4nc(-c5ccccc5)oc4C)cc3)ccc21 (stereo not given)
3280 nM,43 nM,CCC(C(=O)O)C1CCc2cc(OCCc3nc(-c4ccc(-c5ccccc5)cc4)oc3C)ccc21 (stereo not given)
> 10000 nM,> 10000 nM,CCC(C(=O)O)C1CCc2cc(OCCNC(=O)Nc3ccc(C)cc3)ccc21 (stereo not given)
1000 nM,104 nM,Cc1oc(-c2ccccc2)nc1CCOc1ccc2c(c1)CCC2C(C)C(=O)O (stereo not given)
58 nM,205 nM,CCC(C(=O)O)C1CCc2cc(OCCc3nc(-c4ccc(C(F)(F)F)cc4)oc3C)ccc21 (stereo not given)

# — ChEMBL document CHEMBL1147759, “Substituted indanylacetic acids as PPAR-alpha-gamma activators” (Bioorg Med Chem Lett, 2006)
